# Compound activity deposited in PubChem BioAssay by several laboratories.
# SENP7 block: inhibitors of human SENP7 protease; recombinant SENP7, Z-RLRGG-aminoluciferin luminescence, 40 min; inhibition, % at 5 µM; actives 1.5% (n = 330,000); AID 434973;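 active = inhibition above about 50% at the single test dose, limit read from the data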
# Target sequence (Q9BQF6 706-1050 limits assumed): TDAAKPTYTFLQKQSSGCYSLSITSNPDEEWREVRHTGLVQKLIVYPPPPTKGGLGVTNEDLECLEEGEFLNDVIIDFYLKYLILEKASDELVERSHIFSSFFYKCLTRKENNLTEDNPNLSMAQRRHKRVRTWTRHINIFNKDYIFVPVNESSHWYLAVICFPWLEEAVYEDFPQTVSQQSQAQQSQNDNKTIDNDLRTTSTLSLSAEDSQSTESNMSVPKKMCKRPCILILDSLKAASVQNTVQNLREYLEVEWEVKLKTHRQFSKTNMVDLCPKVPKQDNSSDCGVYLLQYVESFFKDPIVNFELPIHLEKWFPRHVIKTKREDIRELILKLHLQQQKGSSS
# HSP90 refold inh: blocks HSP90-mediated luciferase refolding in reticulocyte lysate; Rabbit reticulocyte lysate, luciferase refolding luminescence, 3 h; inhibition, % at 5.6 µM; actives 0.91% (n = 290,000);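 active = inhibition above the screen-wide mean plus 3 SD, computed separately per campaign, cut at about 16% in these data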;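 also: inhibitors lower the luminescence because luciferase stays unfolded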
# SENP6 inh: blocks the human protease SENP6; Q9GZR1; Recombinant SENP6 catalytic domain, aminoluciferin luminescence; inhibition, % at 10 µM; actives 1.8% (n = 330,000);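 active = inhibition above about 50% at the single tested dose, limit read from the data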
# SENP8 block-1: SENP8 (human) protease inhibition; Q96LD8; recombinant SENP8, Nedd8 substrate fluorescence; inhibition, % at 20 µM; actives 0.64% (n = 360,000); AID 602440; in the data active = inhibition mostly above about 40%, no sharp cut-off; inactive = mostly below about 27%
# SENP8 block-2: SENP8 protease inhibition; Q96LD8; purified SENP8, Z-RLRGG-aminoluciferin cleavage, luminescence; inhibition, % at 10 µM; actives 1.2% (n = 330,000); in the data active = inhibition above about 50%
# SENP1 inh: SENP1 (human) catalytic domain inhibition | recombinant SENP1 catalytic domain, CyPet-SUMO1-YPet FRET cleavage | inhibition, % at 10 µM | actives 0.21% (n = 360,000) | AID 624204;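 active = inhibition at least 30% at 10 µM, raw YFP signal under a set limit, fluorescence ratio 0.5 to 1.5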
# Target sequence (Q9P0U3 419-644 limits assumed): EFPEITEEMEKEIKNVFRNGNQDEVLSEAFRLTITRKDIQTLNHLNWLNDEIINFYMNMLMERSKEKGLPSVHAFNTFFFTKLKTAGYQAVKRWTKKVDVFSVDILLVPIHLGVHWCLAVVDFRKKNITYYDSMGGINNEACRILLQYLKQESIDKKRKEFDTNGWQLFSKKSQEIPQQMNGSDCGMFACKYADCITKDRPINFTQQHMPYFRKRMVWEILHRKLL
#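 Material: hSENP1 catalytic domain, recombinant; medium: Tris pH 8 with BME, BSA, NP40 and catalase; compound: single concentration of 10 µM compound, 0.5% DMSO final; technique: FRET read of cyan and yellow fluorescence; timing: 50 min enzyme reaction, room temperature, light-protected; reagent: SFCypet-SUMO1-SFYpet substrate at 25 nM; control set: no-enzyme low, enzyme-DMSO high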
# SENP8 confirm: confirmation of human SENP8 protease inhibitors; shares compounds with SENP7 block; Recombinant SENP8, Z-RLRGG-aminoluciferin luminescence, 60 min; inhibition, % at 12.5 µM; actives 40% (n = 6,200);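 active = mean inhibition across replicates above about 50%, limit read from the data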
# SENP6 conf: confirmation of human SENP6 protease inhibitors | shares compounds with SENP7 block | recombinant SENP6, Z-RLRGG-aminoluciferin luminescence | inhibition, % at 12.5 µM | actives 58% (n = 6,200)
# SENP7 confirm: human SENP7 inhibition, confirmed | shares compounds with SENP7 block | recombinant SENP7, Z-RLRGG-aminoluciferin luminescence, 40 min | inhibition, % at 12.5 µM | actives 69% (n = 6,200) | AID 488917
# Casp3 SENP sel: inhibits human caspase-3 in SENP selectivity test. shares compounds with SENP7 block. purified caspase-3, Z-DEVD-aminoluciferin luminescence, 60 min. inhibition, % at 12.5 µM. actives 60% (n = 6,200). AID 488918;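 active = mean inhibition above about 50%, limit read from the data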
# SENP luc ctr: luminescence interference (SENP counter-screen) | shares compounds with SENP7 block | Pre-incubated SENP8/Z-RLRGG-aminoluciferin, luciferase luminescence interference | inhibition, % at 12.5 µM | actives 39% (n = 6,200) | AID 488919;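 active = mean inhibition above about 50% when retested at one dose, limit read from the data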
# A number is an active result; – = inactive; · = no result given. Rows were chosen to be rich in hits. Some 2.9% of all compounds tested hit in one or more screens of this group.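 The calls were made as follows, unless noted: active = mean inhibition above about 50% in the one-dose retest (limit read from the data); inactive = the rest.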
SMILES,SENP7 block,HSP90 refold inh,SENP6 inh,SENP8 block-1,SENP8 block-2,SENP1 inh,SENP8 confirm,SENP6 conf,SENP7 confirm,Casp3 SENP sel,SENP luc ctr
CCCc1cc(=O)n2nc(N3CCC(C(=O)NCc4ccc(C)o4)CC3)sc2n1,–,–,–,–,–,–,·,·,·,·,·
N#Cc1c(NC(=O)COC(=O)c2ccc(F)cc2)sc2c1CCC2,51.4,–,–,–,–,–,–,–,–,–,–
COc1ccc(S(=O)(=O)Nc2cc(Sc3ncn[nH]3)c(O)cc2C)cc1,–,·,–,–,–,–,·,·,·,·,·
Cn1c(SCc2ccc(C#N)cc2Cl)nc2ccccc21,80,–,75,–,69,–,–,76,57,–,–
N=C1S/C(=C\c2ccco2)C(=O)N1c1nccs1,–,–,58,–,53,–,–,–,–,–,–
c1cncc(-c2nc(-c3cccs3)cs2)c1,–,–,–,–,–,–,·,·,·,·,·
CCOc1ccc(-c2noc(-c3cccnc3)n2)cc1OC,–,–,–,–,–,–,·,·,·,·,·
Cn1c(=O)n(C)c2cc(NC(=O)c3ccc(F)cc3)ccc21,–,–,–,–,–,–,·,·,·,·,·
O=C(/C=C/c1ccco1)Nc1ccc(-c2nc3ccccc3[nH]2)cc1,·,–,·,–,·,–,·,·,·,·,·
C/C(=N\NC(=O)c1ccco1)c1ccc(-c2ccccc2)cc1,84.6,–,66.6,–,55.4,–,–,–,–,–,–
O=C(Nc1nnc(S(=O)(=O)N2CCCC2)s1)c1cccc([N+](=O)[O-])c1,–,–,52,–,–,–,–,–,–,–,–
COc1ccc(Cn2c(O)c(C=Nc3ccc(OC)cc3)c3ccccc3c2=O)cc1,–,–,58,–,–,–,–,–,–,–,–
O=C(O/N=C1\CCCc2ccccc21)c1ccc(F)cc1,95,–,78,–,72,–,–,55,–,–,–
CCCCNc1c(-c2ccc(SC(C)CC)cc2)nc2ccccn12 (centres undefined),83,·,97,–,74,–,73,64,94,82,83
OC[C@H]1OC(O)[C@H](O)[C@@H]1O (some centres undefined),–,·,–,–,–,–,·,·,·,·,·
O=c1oc(-c2ccccc2)nc2sc3c(c12)CCCC3,96,–,94,–,92,–,62,–,–,81,–
COc1cccc(C(NC(C)=O)c2nc(-c3cccs3)cs2)c1 (centres undefined),·,·,·,–,·,–,·,·,·,·,·
O=C(Nc1c(-c2ccc(Cl)cc2)[nH][nH]c1=O)c1ccccn1,·,·,·,–,·,–,·,·,·,·,·
CC(=O)c1c(C)[nH]c(C(=O)OCC(=O)c2c[nH]c3ccccc23)c1C,–,·,–,–,–,–,·,·,·,·,·
COc1ccc(S(=O)(=O)N2CCN(C)CC2)cc1NC(=O)c1ccccc1,–,–,–,–,–,–,·,·,·,·,·
O=C(CCl)Oc1ccc2occ(C(=O)c3cccs3)c2c1,–,–,63,–,–,–,–,–,66,–,–
Clc1ccc(/C=N/Nc2ccccn2)cc1,69,–,–,–,52,–,–,54,72,51,–
O=C(NCCCN1CCOCC1)c1sc2cc([N+](=O)[O-])ccc2c1Cl,–,–,62,–,–,–,–,–,–,–,–
Cc1cnc(NC(=O)c2cc3ccccc3o2)s1,75,38,68,–,55,–,–,–,61,51,–
Cc1cc(C=C2C(=O)c3ccccc3C2=O)c(C)n1-c1cccc(C(=O)O)c1,51,–,91,–,90,–,97,98,101,95,92
SMILES,SENP7 block,HSP90 refold inh,SENP6 inh,SENP8 block-1,SENP8 block-2,SENP1 inh,SENP8 confirm,SENP6 conf,SENP7 confirm,Casp3 SENP sel,SENP luc ctr
O=Nc1c2cc(-c3ccccc3)[nH]nc-2c2ccccc12,·,–,·,–,·,–,·,·,·,·,·
O=C1Nc2cc(C(=O)N3CCN(c4ccccc4F)CC3)ccc2NC1CSCc1ccccc1F (centres undefined),–,–,–,·,–,·,·,·,·,·,·
Cc1oc2c(c1C(=O)N1CCC(C)CC1)C(=O)c1ccccc1C2=O,–,–,55,·,–,·,–,52,–,–,–
C=CCSc1nnc(-c2ccc(Cl)cc2Cl)o1,57,–,60,–,–,–,–,–,77,56,–
CCO/C=C1\C(=O)N(c2ccccc2)C(=O)c2ccccc21,–,–,53.3,–,–,–,–,53.9,–,–,–
O=C(N/N=C/c1ccc(N2CCOCC2)cc1)c1ccc(NS(=O)(=O)c2cccs2)cc1,–,–,–,–,–,–,·,·,·,·,·
Cc1cccc(NC(=O)c2cc3ccccc3o2)c1,94,–,94,–,87,–,–,94,101,91,92
Cn1c2ccccc2c(=O)c2ccc(NCCc3cccs3)cc21,–,·,68,–,66,–,81,88,97,79,–
c1ccc(NC2=Nc3ccccc3CS2)cc1,77.6,–,81.9,–,51.5,–,–,63.4,89.5,68.6,–
Cc1cccc(-c2nc(=S)c3c(o2)CCCC3)c1,72,–,62,–,52,–,52,–,76,–,51
C/C(=N\NC(=O)c1ccc(Cl)c(Cl)c1)c1ccc(Br)s1,–,–,–,–,–,–,·,·,·,·,·
CCn1nc(C)c(CN2CCC(C(=O)Nc3cccc(-c4cccc(Cl)c4)c3)CC2)c1C,–,–,–,–,–,–,·,·,·,·,·
CN(C(=O)c1ccc(Cl)c([N+](=O)[O-])c1)C1(C)CCS(=O)(=O)C1 (centres undefined),–,·,–,–,–,–,·,·,·,·,·
Cc1cc(NC(=O)c2ccccc2)ncc1NC(=O)c1ccco1,91,–,91,–,80,–,89,88,99,96,87
CCOC(=O)C1=NOC2(C1)C(=O)Nc1ccc(OC)cc12 (centres undefined),·,·,·,–,·,–,·,·,·,·,·
Cc1ccc(C(=O)NC(=S)N(C)C2CCCCC2)cc1,–,–,–,–,–,–,·,·,·,·,·
Fc1ccc(-c2csc(Nc3ccccn3)n2)cc1,90,–,87,–,83,–,91,92,100,70,58
C/C(=N\OCc1ccc(C#N)cc1)c1ccccc1,80,–,89,–,79,–,82,86,97,77,68
COc1ccccc1-c1noc(-c2cccs2)n1,68,–,76,–,59,–,78,78,92,78,80
Cc1ccnc2ccc(-c3nc4ccccc4o3)cc12,83,–,88,–,71,–,–,–,58,–,–
COc1ccccc1C(=O)Nc1nc2ccc(S(C)(=O)=O)cc2s1,–,–,–,–,–,–,·,·,·,·,·
